Measurements taken from ChEMBL document CHEMBL1156332, “Polysubstituted pyrazoles, part 6. Synthesis of some 1-(4-chlorophenyl)-4-hydroxy-1H-pyrazol-3-carbonyl derivatives linked to nitrogenous heterocyclic ring systems as potential antitumor agents” (2010).

How the values were obtained:
Assay type in all cases: functional
SF-539 = test: Growth inhibition of human SF539 cells after 48 hrs by sulforhodamine B assay; conditions: SF-539, 48 h
In short: (§1)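 Adherent lines plated and held 24 h at 37 °C, 5% CO2, 100% humidity; time-zero plates TCA-fixed at drug addition. Drugs from DMSO stocks were made into five concentrations by 10-fold or half-log serial dilution and applied for 48 h continuous exposure. Cells were fixed with cold TCA (10% final) for 60 min at 4 °C, then stained with 0.4% SRB in 1% acetic acid for 10 min. Dye was solubilized in 10 mM Tris base and read at 515 nm. GI50 was taken from log concentration–growth curves.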

SF-295 = test: Growth inhibition of human SF295 cells after 48 hrs by sulforhodamine B assay; conditions: SF-295, 48 h
In short: (§2)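 NCI 60-line panel, five concentrations (0.01–100 µM) from DMSO stock diluted in medium with gentamicin. Cells were plated 24 h before dosing, with time-zero plates fixed at drug addition, then exposed 48 h at 37 °C, 5% CO₂. Adherent cells were fixed with cold TCA (10% final) and suspension cells with 16% TCA. Staining used 0.4% SRB, solubilised in 10 mM Tris and read at 515 nm. GI₅₀ was taken from log concentration–% growth curves.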

OVCAR-4 = test: Growth inhibition of human OVCAR4 cells after 48 hrs by sulforhodamine B assay; conditions: OVCAR-4, 48 h; in short: as §2
[1] = Growth inhibition of human NCI-H322 cells after 48 hrs by sulforhodamine B assay; conditions: NCI-H322, 48 h; in short: as §2
UACC-257 = test: Growth inhibition of human UACC257 cells after 48 hrs by sulforhodamine B assay; conditions: UACC-257, 48 h; in short: as §1
SNB-19 = test: Growth inhibition of human SNB19 cells after 48 hrs by sulforhodamine B assay; conditions: SNB-19, 48 h; in short: as §1
T47D = test: Growth inhibition of human T47D cells after 48 hrs by sulforhodamine B assay; in short: as §1
MDA-MB-435 = test: Growth inhibition of human MDA-MB-435 cells after 48 hrs by sulforhodamine B assay; conditions: MDA-MB-435, 48 h; in short: as §2
HOP-92 = test: Growth inhibition of human HOP92 cells after 48 hrs by sulforhodamine B assay; conditions: HOP-92, 48 h; in short: as §2
SW-620 = test: Growth inhibition of human SW620 cells after 48 hrs by sulforhodamine B assay; conditions: SW-620, 48 h; in short: as §1
[2] = Cytotoxicity against human colon cancer cells after 48 hrs by sulforhodamine B assay; conditions: Cancer cell lines
In short: (§3)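 NCI five-dose screen: about 60 human tumour lines grouped into nine subpanels were plated and incubated 24 h before dosing. Compounds went in as DMSO stock and were diluted in medium to five final concentrations (0.01–100 µM). Exposure was 48 h continuous at 37 °C, 5% CO₂, followed by TCA fixation and SRB staining read at 515 nm. Per-line GI₅₀, TGI and LC₅₀ came from log concentration–% growth curves, averaged per subpanel as MG-MID.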

[3] = Cytotoxicity against human lung cancer cells after 48 hrs by sulforhodamine B assay; conditions: Cancer cell lines; in short: as §3
MOLT-4 = test: Growth inhibition of human MOLT4 cells after 48 hrs by sulforhodamine B assay; conditions: MOLT-4, 48 h; in short: as §2
DU-145 = test: Growth inhibition of human DU145 cells after 48 hrs by sulforhodamine B assay; conditions: DU-145, 48 h; in short: as §2
OVCAR-5 = test: Growth inhibition of human OVCAR5 cells after 48 hrs by sulforhodamine B assay; conditions: OVCAR-5, 48 h; in short: as §2
U-251 = test: Growth inhibition of human U251 cells after 48 hrs by sulforhodamine B assay; conditions: U-251, 48 h; in short: as §1
NCI-H226 = test: Growth inhibition of human NCI-H226 cells after 48 hrs by sulforhodamine B assay; conditions: NCI-H226, 48 h; in short: as §2
[4] = Cytotoxicity against human breast cancer cells after 48 hrs by sulforhodamine B assay; conditions: Cancer cell lines; in short: as §3
[5] = Cytotoxicity against human melanoma cells after 48 hrs by sulforhodamine B assay; conditions: Melanoma cell; for CC50: read-out: LC50 (the source's name); in short: as §3
HCT-116 = test: Growth inhibition of human HCT116 cells after 48 hrs by sulforhodamine B assay; conditions: HCT-116, 48 h; in short: as §2
EKVX = test: Growth inhibition of human EKVX cells after 48 hrs by sulforhodamine B assay; in short: as §2
UO-31 = test: Growth inhibition of human UO31 cells after 48 hrs by sulforhodamine B assay; conditions: UO-31, 48 h; in short: as §1
ACHN = test: Growth inhibition of human ACHN cells after 48 hrs by sulforhodamine B assay; in short: as §2
NCI/ADR-RES = test: Growth inhibition of human NCI/ADR-RES cells after 48 hrs by sulforhodamine B assay; in short: as §2
PC-3 = test: Growth inhibition of human PC3 cells after 48 hrs by sulforhodamine B assay; conditions: PC-3, 48 h; in short: as §2
SK-MEL-2 = test: Growth inhibition of human SK-MEL-2 cells after 48 hrs by sulforhodamine B assay; conditions: SK-MEL-2, 48 h; in short: as §1
786-0 = test: Growth inhibition of human 786-0 cells after 48 hrs by sulforhodamine B assay; conditions: 786-0, 48 h; in short: as §2
NCI-H23 = test: Growth inhibition of human NCI-H23 cells after 48 hrs by sulforhodamine B assay; conditions: NCI-H23, 48 h; in short: as §2
SR = test: Growth inhibition of human SR cells after 48 hrs by sulforhodamine B assay
In short: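 Suspension leukemia line pre-incubated 24 h at 37 °C, 5% CO2; time-zero plates fixed at drug addition. Five drug concentrations were made by serial dilution from DMSO stocks and applied for 48 h. Settled cells were fixed with 80% TCA (16% final), stained with 0.4% SRB in 1% acetic acid, solubilized in 10 mM Tris base, and read at 515 nm. GI50 = concentration giving 50% decrease in net growth.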

| SMILES | GI50 (SF-539) [nM] | GI50 (SF-295) [nM] | GI50 (OVCAR-4) [nM] | GI50 [1] [nM] | GI50 (UACC-257) [nM] | GI50 (SNB-19) [nM] | GI50 (T47D) [nM] | GI50 (MDA-MB-435) [nM] | GI50 (HOP-92) [nM] | GI50 (SW-620) [nM] | GI50 [2] [nM] | TGI [2] [nM] | GI50 [3] [nM] | TGI [3] [nM] | GI50 (MOLT-4) [nM] | GI50 (DU-145) [nM] | GI50 (OVCAR-5) [nM] | GI50 (U-251) [nM] | GI50 (NCI-H226) [nM] | GI50 [4] [nM] | also measured |
| --- | --- | --- | --- | --- | --- | --- | --- | --- | --- | --- | --- | --- | --- | --- | --- | --- | --- | --- | --- | --- | --- |
| Cc1c2c(nn1C(=O)c1nn(-c3ccc(Cl)cc3)cc1O)-c1ccccc1CC2 | 41 | 20 | 264 | 54 | 210 | 45 | 59 | 37 | 52 | 360 | 221 | 86300 | 47 | 68100 | 43 | 50 | 72 | 31 | 45 | 82 | TGI [4]: 91700 nM; GI50 [5]: 140 nM; TGI [5]: 52100 nM; CC50 [5]: 86400 nM; GI50 (HCT-116): 34 nM; GI50 (EKVX): 71 nM; GI50 (UO-31): 99 nM; GI50 (ACHN): 48 nM; GI50 (NCI/ADR-RES): 46 nM; GI50 (PC-3): 37 nM; GI50 (SK-MEL-2): 5540 nM; GI50 (786-0): 319 nM; GI50 (NCI-H23): 41 nM |
| CC1=NN(C(=O)c2nn(-c3ccc(Cl)cc3)cc2O)C(=O)C1 | 1700 | 230 | 2400 | 850 | 1060 | 3160 | 2660 | 1200 | 3670 | 3410 | 3090 | 95400 | 1820 | 78200 | 1870 | 5220 | 3320 | 410 | 1400 | 2020 | GI50 (SR): 420 nM; TGI [4]: 90100 nM; GI50 [5]: 1820 nM; TGI [5]: 70500 nM; CC50 [5]: 93600 nM; GI50 (HCT-116): 680 nM; GI50 (EKVX): 2210 nM; GI50 (UO-31): 670 nM; GI50 (ACHN): 880 nM; GI50 (NCI/ADR-RES): 1890 nM; GI50 (786-0): 6450 nM; GI50 (NCI-H23): 2900 nM |
